Measurements collected from several papers.
Compare with care: the assays were run in different laboratories. In brackets after ≈: the same amount, converted by molar mass.

| Structure (SMILES) | target or system | observed | method | strain | time | endpoint | value |
| --- | --- | --- | --- | --- | --- | --- | --- |
| Cc1cnc(NC(=O)/C=C/c2cccs2)nc1 | Candida albicans | microbial growth |  |  | 48 h | MIC80 | 25 µM (≈ 6.13 µg/mL) |
| N.N.[Cl][Pt][Cl] | CCD 19Lu | cell growth or viability | MTT |  | 72 h | IC50 | 56.1 µM |
| OC(Cn1cncn1)(Cn1cncn1)c1ccc(F)cc1F | Candida albicans | microbial killing | broth dilution | SP3903 | 48 h | MFC | > 64 µM |
| OC(Cn1cncn1)(Cn1cncn1)c1ccc(F)cc1F | Candida albicans | microbial growth | broth dilution | ATCC60193 |  | MIC | 2 µg/mL (≈ 6.53 µM) |
| O=c1ccc2nc3ccc(O)cc3oc-2c1 | Enterococcus faecium | microbial growth |  |  | 24 h | MIC | > 32 µg/mL |
| O=C(CCc1ccccc1)Nc1ncccn1 | Candida albicans | microbial growth |  |  | 48 h | MIC80 | > 100 µM |
| CC(=O)N1CCN(c2ccc(OCC3COC(Cn4ccnc4)(c4ccc(Cl)cc4Cl)O3)cc2)CC1 (centres unmarked) | Candida albicans | microbial killing | broth dilution | 58288 | 48 h | MFC | > 64 µM |
| O=c1ccc2nc3ccc(OCc4ccc([N+](=O)[O-])o4)cc3oc-2c1 | Enterococcus faecium | microbial growth |  |  | 24 h | MIC | > 32 µg/mL |
